The source of these data is ChEMBL document CHEMBL3124907.

Test [1] concerns the target 5-hydroxytryptamine receptor 2B (Homo sapiens) (UniProt P41595). Description: Inhibition of 5-HT2B receptor (unknown origin) at 10 uM by radioligand binding assay relative to control.
The target in test [2] is 5-hydroxytryptamine receptor 2A (Homo sapiens) (UniProt P28223). Description: Inhibition of 5-HT2A receptor (unknown origin) at 10 uM by radioligand binding assay relative to control.
Test [3] has as its target T1, 5-hydroxytryptamine receptor 2C (Homo sapiens) (UniProt P28335).
T1 sequence (whole entry): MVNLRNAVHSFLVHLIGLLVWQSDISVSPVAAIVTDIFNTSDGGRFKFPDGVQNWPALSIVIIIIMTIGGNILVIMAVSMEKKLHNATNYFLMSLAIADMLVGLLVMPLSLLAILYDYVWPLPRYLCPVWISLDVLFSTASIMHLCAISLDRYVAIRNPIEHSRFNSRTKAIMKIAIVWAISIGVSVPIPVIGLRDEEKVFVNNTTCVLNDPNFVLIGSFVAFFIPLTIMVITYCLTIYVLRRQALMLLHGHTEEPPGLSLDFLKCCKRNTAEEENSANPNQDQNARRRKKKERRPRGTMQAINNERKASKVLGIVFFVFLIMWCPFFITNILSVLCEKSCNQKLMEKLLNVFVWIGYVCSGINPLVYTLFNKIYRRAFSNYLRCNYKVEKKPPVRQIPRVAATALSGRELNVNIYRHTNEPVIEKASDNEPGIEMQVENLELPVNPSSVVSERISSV
Briefly: Inhibition of 5-HT2C receptor (unknown origin) at 10 uM by radioligand binding assay relative to control.

The target in test [4] is Muscarinic acetylcholine receptor M2 (Homo sapiens) (UniProt P08172). Description: Inhibition of muscarinic M2 receptor (unknown origin) at 10 uM by radioligand binding assay relative to control.
The target of test [5] is Alpha-2C adrenergic receptor (Homo sapiens) (UniProt P18825). Description: Inhibition of alpha2C adrenergic receptor (unknown origin) at 10 uM by radioligand binding assay relative to control.
Chain of Alpha-2C adrenergic receptor (Homo sapiens) (P18825 whole entry): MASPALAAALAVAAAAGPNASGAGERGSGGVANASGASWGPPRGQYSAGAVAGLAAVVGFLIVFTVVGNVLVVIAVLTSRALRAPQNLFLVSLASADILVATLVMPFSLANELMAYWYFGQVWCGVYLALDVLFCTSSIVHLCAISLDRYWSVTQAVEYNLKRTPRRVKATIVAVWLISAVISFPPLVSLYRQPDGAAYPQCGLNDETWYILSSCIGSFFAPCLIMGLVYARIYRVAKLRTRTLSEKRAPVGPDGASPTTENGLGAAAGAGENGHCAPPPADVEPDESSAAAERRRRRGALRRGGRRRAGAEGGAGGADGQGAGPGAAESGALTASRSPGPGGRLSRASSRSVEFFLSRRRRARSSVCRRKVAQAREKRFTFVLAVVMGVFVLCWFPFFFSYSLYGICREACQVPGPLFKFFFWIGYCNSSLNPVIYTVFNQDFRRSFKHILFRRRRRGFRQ
The target in test [6] is 5-hydroxytryptamine receptor 7 (Homo sapiens) (UniProt P34969). Description: Inhibition of 5-HT7 receptor (unknown origin) at 10 uM by radioligand binding assay relative to control.
The target in test [7] is Alpha-2A adrenergic receptor (Homo sapiens) (UniProt P08913). Description: Inhibition of alpha2A adrenergic receptor (unknown origin) at 10 uM by radioligand binding assay relative to control.
Chain of Alpha-2A adrenergic receptor (Homo sapiens) (P08913 whole entry): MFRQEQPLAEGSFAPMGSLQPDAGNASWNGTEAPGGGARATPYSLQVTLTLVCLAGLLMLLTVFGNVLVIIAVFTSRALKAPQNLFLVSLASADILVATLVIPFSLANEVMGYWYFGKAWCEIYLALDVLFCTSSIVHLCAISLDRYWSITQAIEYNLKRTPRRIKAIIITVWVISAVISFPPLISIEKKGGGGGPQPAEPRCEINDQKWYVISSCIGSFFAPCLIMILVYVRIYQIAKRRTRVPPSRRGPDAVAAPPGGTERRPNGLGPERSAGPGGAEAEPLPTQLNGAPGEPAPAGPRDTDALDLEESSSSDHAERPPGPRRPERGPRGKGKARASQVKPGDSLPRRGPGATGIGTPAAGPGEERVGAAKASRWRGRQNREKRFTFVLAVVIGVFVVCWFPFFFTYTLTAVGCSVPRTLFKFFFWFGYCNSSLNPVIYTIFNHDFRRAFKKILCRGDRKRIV
Test [8] has as its target Alpha-1D adrenergic receptor (Homo sapiens) (UniProt P25100). Briefly: Inhibition of alpha1D adrenergic receptor (unknown origin) at 10 uM by radioligand binding assay relative to control.
In test [9] the target is Muscarinic acetylcholine receptor M5 (Homo sapiens) (UniProt P08912). Description: Inhibition of muscarinic M5 receptor (unknown origin) at 10 uM by radioligand binding assay relative to control.
The target in test [10] is 5-hydroxytryptamine receptor 6 (Homo sapiens) (UniProt P50406). Description: Inhibition of 5-HT6 receptor (unknown origin) at 10 uM by radioligand binding assay relative to control.
The target in test [11] is Translocator protein (Homo sapiens) (UniProt P30536). Briefly: Inhibition of PBR (unknown origin) at 10 uM by radioligand binding assay relative to control.
Chain of Translocator protein (Homo sapiens) (P30536 whole entry): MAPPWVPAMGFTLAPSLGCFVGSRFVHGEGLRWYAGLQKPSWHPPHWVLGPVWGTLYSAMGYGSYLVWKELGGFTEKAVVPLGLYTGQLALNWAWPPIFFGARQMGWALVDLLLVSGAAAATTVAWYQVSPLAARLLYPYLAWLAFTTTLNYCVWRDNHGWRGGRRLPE
For a further test, the species on record is Homo sapiens. Description: Inhibition of sigma-2 receptor (unknown origin) at 10 uM by radioligand binding assay relative to control.
Test [12] concerns the target 5-hydroxytryptamine receptor 2B (Homo sapiens) (UniProt P41595). Briefly: Agonist activity at 5-HT2B receptor (unknown origin) expressed in Flp-In HEK cells assessed as stimulation of calcium mobilization at 10 uM relative to 5-HT. In kind it is functional, cell-based. The following applies: HEK293. Put shortly:
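Agonist-mode calcium mobilization in Flp-In HEK cells expressing 5-HT2B, with test compound at 10 µM. Response expressed as percent of the maximal 5-HT response.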

The target of test [13] is Sodium-dependent noradrenaline transporter (Homo sapiens) (UniProt P23975). Briefly: Inhibition of NET (unknown origin) at 10 uM by radioligand binding assay relative to control.
Test [14] addresses 5-hydroxytryptamine receptor 1D (Homo sapiens) (UniProt P28221). Briefly: Inhibition of 5-HT1D receptor (unknown origin) at 10 uM by radioligand binding assay relative to control.
In test [15] the target is Alpha-1A adrenergic receptor (Homo sapiens) (UniProt P35348). Description: Inhibition of alpha1A adrenergic receptor (unknown origin) at 10 uM by radioligand binding assay relative to control.
Test [16] has as its target Beta-2 adrenergic receptor (Homo sapiens) (UniProt P07550). Briefly: Inhibition of beta-2 adrenergic receptor (unknown origin) at 10 uM by radioligand binding assay relative to control.
The target of test [17] is Glutamate [NMDA] receptor (Homo sapiens) (UniProt Q05586+Q12879+Q13224+O15399+O60391+Q14957+Q8TCU5). Briefly: Inhibition of NMDA receptor (unknown origin) at 10 uM by radioligand binding assay relative to control.
Test [18] deals with Histamine H1 receptor (Homo sapiens) (UniProt P35367). Description: Inhibition of histamine H1 receptor (unknown origin) at 10 uM by radioligand binding assay relative to control.
For a further test, the species on record is Rattus norvegicus. Briefly: Inhibition of benzodiazepine receptor in rat brain at 10 uM by radioligand binding assay relative to control. In kind it is tissue-based.
In test [19] the target is Histamine H3 receptor (Homo sapiens) (UniProt Q9Y5N1). Briefly: Inhibition of histamine H3 receptor (unknown origin) at 10 uM by radioligand binding assay relative to control.
Test [20] concerns the target 5-hydroxytryptamine receptor 3A (Homo sapiens) (UniProt P46098). Briefly: Inhibition of 5-HT3 receptor (unknown origin) at 10 uM by radioligand binding assay relative to control.
For test [21], the target named is D(1B) dopamine receptor (Homo sapiens) (UniProt P21918). Briefly: Inhibition of dopamine D5 receptor (unknown origin) at 10 uM by radioligand binding assay relative to control.
Chain of D(1B) dopamine receptor (Homo sapiens) (P21918 whole entry): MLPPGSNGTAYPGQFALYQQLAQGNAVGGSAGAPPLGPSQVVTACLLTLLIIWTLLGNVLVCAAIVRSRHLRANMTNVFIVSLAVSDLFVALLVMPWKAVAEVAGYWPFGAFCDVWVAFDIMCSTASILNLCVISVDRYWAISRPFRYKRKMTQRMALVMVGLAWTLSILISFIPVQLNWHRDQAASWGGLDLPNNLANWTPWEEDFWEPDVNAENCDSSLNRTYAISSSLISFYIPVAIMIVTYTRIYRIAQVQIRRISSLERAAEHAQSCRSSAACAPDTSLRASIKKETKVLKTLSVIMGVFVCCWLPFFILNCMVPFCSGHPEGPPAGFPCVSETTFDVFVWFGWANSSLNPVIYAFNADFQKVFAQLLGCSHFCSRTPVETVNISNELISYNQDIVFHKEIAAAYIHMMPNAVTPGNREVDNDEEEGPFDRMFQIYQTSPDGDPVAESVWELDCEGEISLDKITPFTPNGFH
In test [22] the target is 5-hydroxytryptamine receptor 1B (Homo sapiens) (UniProt P28222). Description: Inhibition of 5-HT1B receptor (unknown origin) at 10 uM by radioligand binding assay relative to control.
In test [23] the target is Alpha-1B adrenergic receptor (Homo sapiens) (UniProt P35368). Briefly: Inhibition of alpha1B adrenergic receptor (unknown origin) at 10 uM by radioligand binding assay relative to control.
Test [24] concerns the target D(1A) dopamine receptor (Homo sapiens) (UniProt P21728). Briefly: Inhibition of dopamine D1 receptor (unknown origin) at 10 uM by radioligand binding assay relative to control.
Test [25] has as its target Sodium-dependent serotonin transporter (Homo sapiens) (UniProt P31645). Description: Inhibition of SERT (unknown origin) at 10 uM by radioligand binding assay relative to control.
In test [26] the target is 5-hydroxytryptamine receptor 1A (Homo sapiens) (UniProt P08908). Briefly: Inhibition of 5-HT1A receptor (unknown origin) at 10 uM by radioligand binding assay relative to control.
Chain of 5-hydroxytryptamine receptor 1A (Homo sapiens) (P08908 whole entry): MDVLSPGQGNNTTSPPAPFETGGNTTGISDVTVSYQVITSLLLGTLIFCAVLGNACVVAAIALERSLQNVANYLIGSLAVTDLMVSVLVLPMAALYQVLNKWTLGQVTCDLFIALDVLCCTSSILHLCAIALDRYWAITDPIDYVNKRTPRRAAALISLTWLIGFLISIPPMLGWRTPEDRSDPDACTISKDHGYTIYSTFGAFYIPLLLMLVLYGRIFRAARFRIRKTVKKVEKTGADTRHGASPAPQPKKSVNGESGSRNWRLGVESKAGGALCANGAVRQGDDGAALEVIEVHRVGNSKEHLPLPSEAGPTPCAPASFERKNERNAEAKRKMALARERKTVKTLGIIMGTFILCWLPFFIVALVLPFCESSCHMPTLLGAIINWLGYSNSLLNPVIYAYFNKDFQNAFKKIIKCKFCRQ

Chain of 5-hydroxytryptamine receptor 2B (Homo sapiens) (P41595 whole entry): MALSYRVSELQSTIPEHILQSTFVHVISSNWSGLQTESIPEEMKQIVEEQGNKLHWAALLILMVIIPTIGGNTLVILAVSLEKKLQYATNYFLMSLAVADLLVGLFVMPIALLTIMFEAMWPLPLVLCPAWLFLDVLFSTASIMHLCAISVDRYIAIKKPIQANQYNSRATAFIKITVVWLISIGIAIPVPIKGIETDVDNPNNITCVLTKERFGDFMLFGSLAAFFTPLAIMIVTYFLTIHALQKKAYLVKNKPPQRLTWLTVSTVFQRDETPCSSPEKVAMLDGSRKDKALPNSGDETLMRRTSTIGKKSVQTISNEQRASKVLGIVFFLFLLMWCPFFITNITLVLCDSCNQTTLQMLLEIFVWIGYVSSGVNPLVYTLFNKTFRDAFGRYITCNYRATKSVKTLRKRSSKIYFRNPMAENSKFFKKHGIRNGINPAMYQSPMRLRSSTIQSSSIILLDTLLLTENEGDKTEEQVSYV
Chain of 5-hydroxytryptamine receptor 2A (Homo sapiens) (P28223 whole entry): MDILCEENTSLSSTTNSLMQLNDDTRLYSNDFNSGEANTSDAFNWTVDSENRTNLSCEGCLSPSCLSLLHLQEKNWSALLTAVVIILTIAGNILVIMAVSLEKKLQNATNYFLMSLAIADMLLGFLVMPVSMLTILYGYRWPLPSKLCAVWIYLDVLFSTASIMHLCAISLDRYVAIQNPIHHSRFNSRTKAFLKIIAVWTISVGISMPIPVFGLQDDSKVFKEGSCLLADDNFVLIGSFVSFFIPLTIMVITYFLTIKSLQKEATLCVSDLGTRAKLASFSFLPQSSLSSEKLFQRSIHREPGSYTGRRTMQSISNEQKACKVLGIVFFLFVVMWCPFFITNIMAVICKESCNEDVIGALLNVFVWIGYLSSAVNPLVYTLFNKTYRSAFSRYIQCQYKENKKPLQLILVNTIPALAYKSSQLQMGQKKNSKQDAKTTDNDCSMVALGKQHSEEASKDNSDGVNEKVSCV
Chain of Alpha-1D adrenergic receptor (Homo sapiens) (P25100 whole entry): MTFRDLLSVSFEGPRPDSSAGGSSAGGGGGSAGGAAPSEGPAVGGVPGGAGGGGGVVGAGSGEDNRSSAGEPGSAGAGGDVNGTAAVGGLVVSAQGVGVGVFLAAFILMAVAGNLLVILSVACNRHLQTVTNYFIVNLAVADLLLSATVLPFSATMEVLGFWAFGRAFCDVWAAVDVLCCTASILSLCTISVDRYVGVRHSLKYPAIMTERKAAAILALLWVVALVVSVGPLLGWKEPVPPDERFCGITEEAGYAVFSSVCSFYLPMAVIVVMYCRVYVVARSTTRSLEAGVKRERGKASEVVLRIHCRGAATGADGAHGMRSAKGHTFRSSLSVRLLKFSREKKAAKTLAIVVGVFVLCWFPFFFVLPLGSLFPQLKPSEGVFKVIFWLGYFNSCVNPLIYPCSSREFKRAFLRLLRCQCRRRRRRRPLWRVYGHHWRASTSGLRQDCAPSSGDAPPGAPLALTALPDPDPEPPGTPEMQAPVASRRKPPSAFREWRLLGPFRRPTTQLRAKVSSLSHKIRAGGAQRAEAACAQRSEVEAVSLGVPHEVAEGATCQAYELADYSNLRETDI
Chain of Beta-2 adrenergic receptor (Homo sapiens) (P07550 whole entry, looked up): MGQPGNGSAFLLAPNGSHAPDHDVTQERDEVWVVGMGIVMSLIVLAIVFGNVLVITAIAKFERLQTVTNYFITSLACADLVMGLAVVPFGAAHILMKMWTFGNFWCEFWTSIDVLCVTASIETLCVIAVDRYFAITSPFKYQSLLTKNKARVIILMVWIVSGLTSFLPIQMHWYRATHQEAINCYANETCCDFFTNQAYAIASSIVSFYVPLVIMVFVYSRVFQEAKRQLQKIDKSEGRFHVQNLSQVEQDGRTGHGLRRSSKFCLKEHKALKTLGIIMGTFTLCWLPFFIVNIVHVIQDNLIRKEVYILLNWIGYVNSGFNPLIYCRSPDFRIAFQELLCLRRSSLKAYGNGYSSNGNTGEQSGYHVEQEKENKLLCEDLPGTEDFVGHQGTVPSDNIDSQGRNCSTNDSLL
Chain of 5-hydroxytryptamine receptor 1D (Homo sapiens) (P28221 whole entry): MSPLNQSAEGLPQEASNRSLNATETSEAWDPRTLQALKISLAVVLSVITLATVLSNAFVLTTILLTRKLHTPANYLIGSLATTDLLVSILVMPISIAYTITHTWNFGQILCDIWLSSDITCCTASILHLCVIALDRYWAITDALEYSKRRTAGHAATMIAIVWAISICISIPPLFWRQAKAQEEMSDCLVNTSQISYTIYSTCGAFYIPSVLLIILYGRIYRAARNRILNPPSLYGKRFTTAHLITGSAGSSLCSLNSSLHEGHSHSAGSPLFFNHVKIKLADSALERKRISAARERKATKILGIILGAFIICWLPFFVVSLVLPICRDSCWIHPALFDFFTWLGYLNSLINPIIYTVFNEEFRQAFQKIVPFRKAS
Chain of Sodium-dependent serotonin transporter (Homo sapiens) (P31645 whole entry, looked up): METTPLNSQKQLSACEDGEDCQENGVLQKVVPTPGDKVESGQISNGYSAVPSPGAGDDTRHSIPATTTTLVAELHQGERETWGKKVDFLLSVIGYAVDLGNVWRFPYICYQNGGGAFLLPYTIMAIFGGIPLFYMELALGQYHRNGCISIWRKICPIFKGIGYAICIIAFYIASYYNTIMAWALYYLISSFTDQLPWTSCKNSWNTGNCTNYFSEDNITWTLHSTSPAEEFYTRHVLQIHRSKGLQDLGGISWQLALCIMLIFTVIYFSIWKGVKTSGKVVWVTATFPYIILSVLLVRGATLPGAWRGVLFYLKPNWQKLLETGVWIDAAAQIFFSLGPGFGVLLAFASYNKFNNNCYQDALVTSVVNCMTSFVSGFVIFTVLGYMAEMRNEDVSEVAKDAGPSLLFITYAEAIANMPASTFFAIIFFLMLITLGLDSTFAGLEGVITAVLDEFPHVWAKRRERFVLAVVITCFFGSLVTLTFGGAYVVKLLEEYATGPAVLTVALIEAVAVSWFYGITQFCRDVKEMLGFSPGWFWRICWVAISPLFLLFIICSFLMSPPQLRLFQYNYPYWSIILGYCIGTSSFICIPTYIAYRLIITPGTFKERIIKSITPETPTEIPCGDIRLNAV

Take `O=c1cc(Cc2ccccc2)oc2cccc(O)c12`: the inhibition in [1] is 30.6%; in test [2], 1.4%; in test [3], 24.8%.

For `O=c1cc(CCc2ccccc2)oc2cccc(O)c12`, the inhibition in [4] came out at 1.8%; in test [5], 32.7%; in [6], 35.9%; in test [7], 22.2%; in [8], 2.1%; in test [9], 19.3%. The inhibition turned out to be 5.8% in [10]; 2.8% in test [11]; 36.8% in the test listed under Homo sapiens; 34.6% in test [13]; 4.3% in test [14]; 16.9% in test [15]. Besides, the inhibition stood at 1.4% in test [16]; 17.4% in test [17]; 13% in [18]; 0.1% in the test listed under Rattus norvegicus; 15.9% in test [19]; 61.7% in [20]. Moreover, the inhibition in test [21] came to 0.4%; in [22], 3.7%; in test [23] it was 2.9%; in test [24], 24.7%; in test [25], 28.9%; in test [26] it was 5.4%. In test [12], the Activity was 0.6%.

On to `O=c1cc(COc2ccccc2)oc2cccc(O)c12`, for which the inhibition in [1] was found to be 50%; in [2], 0.2%; in test [3], 7.8%.

`O=c1cc(CCc2cccs2)oc2cccc(O)c12`: the inhibition in test [1] came out at 74.8%; in [2], 1.4%; in [3], 19.6%.

On to `O=c1cc(CCCc2ccccc2)oc2cccc(O)c12`, for which the results for the inhibition in [1], in [2] and in [3] were 70.4%, 5.4% and 7.9%, respectively.

For the compound `O=c1cc(CCCCc2ccccc2)oc2cccc(O)c12`, the inhibition came to 45.2% in [1], 5.7% in test [2] and 14.7% in test [3].

Consider `O=c1cc(Cc2cccs2)oc2cccc(O)c12`, for which the results for the inhibition in [1], in test [2] and in test [3] were 31.5%, -4.5% and 23.5%, respectively.
